Mdm2-MdmX inh – inhibitors of human Mdm2/MdmX interaction. SaOS-2 split-luciferase Mdm2/MdmX complementation, luminescence. inhibition, % at 8 µM. actives 3% (n = 330,000). AID 485346;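 active = inhibition of at least 50% at 8 µM in the primary screen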
UPR CHOP act – activators of apoptotic arm of unfolded protein response (CHOP) | CHO-CHOP luciferase reporter, UPR activation, luminescence; percent of tunicamycin response over DMSO baseline | activation, % at 10 µM | actives 0.34% (n = 330,000) | AID 449763;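 active = at 10 µM dose, activation of 40% or more, normalized to positive control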;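 also: 100% = tunicamycin at 10 µg/mL and 0% = DMSO alone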
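System: CHO CHOP reporter cells. Amount: 500 cells per well. Buffer or medium: F12 medium, 10% FBS. Compound dosing: one dose, 10 µM in 0.5% DMSO. Incubation: 6 h compound exposure at 37 °C after overnight seeding. Technique: Steady-Glo luciferase luminescence. Benchmarks: tunicamycin and DMSO controls.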
CSC inhib – blocks cancer stem cells; actives 1.1% (n = 300,000); cancer stem cell-like cells viability, luminescence; inhibition, % at 7.5 µM; in the data active = inhibition above about 75%; inconclusive = no clear call, values can overlap the other calls; tested in HMLE shEcad cells
UPR XBP1 act – activators of adaptive arm of unfolded protein response (XBP1) | CHO-XBP1 luciferase reporter, IRE1-XBP1 UPR activation, luminescence; percent of tunicamycin response, DMSO as zero | activation, % at 20 µM | actives 0.33% (n = 330,000) | AID 463104;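 active = versus positive control, 20 µM dose yields 30% or more activation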;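 also: 100% = tunicamycin at 10 µg/mL and 0% = DMSO only wells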
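assay system = CHO-XBP1 luciferase reporter cells | amount = 1000 cells/well | buffer or medium = F12 plus 10% FBS | compound dosing = single point, 20 µM final compound, 1% DMSO | incubation = 16-18 h cell attachment at 37 °C, then 6 h compound exposure | detection = Steady-Glo luminescence read | controls = tunicamycin 10 µg/mL and vehicle-only wells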
Beta apoptosis – beta cell apoptosis inhibition | INS-1E cytokine-induced death, ATP luminescence, 48 h; percent of positive-control rescue, neutral wells zero | protection from apoptosis, % (concentration not given with the values) | actives 0.8% (n = 300,000) | AID 435005;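 active = Every replicate reaches about 75%, or at least half do and their mean reaches it too, limit read from the data; inconclusive = At least half of replicates reach the limit but their mean does not; inactive = Under half of replicates reach the limit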;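 also: 0% = cytokine-treated negative control wells and 100% = positive control rescue; higher means more ATP so stronger rescue from cytokine killing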
SKKanGAS inh – SKKanGAS growth inhibition | S. pyogenes SKKanGAS, kanamycin growth, BacTiter-Glo, 6 h | inhibition, % at 7.5 µM | actives 1.3% (n = 300,000);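 active = mean replicate score, as percent of positive control median, at least 50; inconclusive = mean below 50 but one replicate at or above 50; inactive = mean and every replicate below 50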;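 also: strain carries kanamycin resistance gene driven by streptokinase promoter and grows in 40 µg/ml kanamycin; loss of luminescence reflects streptokinase promoter inhibition or plain growth inhibition; 0% = median of DMSO wells and 100% = positive control at its reference dose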
Mdm2 MdmX conf – confirmation of human Mdm2/MdmX interaction inhibitors. shares compounds with Mdm2-MdmX inh. Mdm2-MdmX binding, luminescent assay. inhibition, % at 8 µM. actives 55% (n = 10,000); in the data active = inhibition above about 40%
FLuc counter – counter-screen for Mdm2/MdmX inhibitors: full-length luciferase. shares compounds with Mdm2-MdmX inh. SaOS-2 full-length luciferase counterscreen, luminescence. inhibition, % at 8 µM. actives 77% (n = 6,200). AID 504607;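 active = mean inhibition at 8 µM reaching about 37%, which flags the compound as non-specific, limit read from the data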;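 also: p53-null SaOS-2 cells with luciferase driven by a doxycycline-inducible promoter; compound on cells about two nights before reading with doxycycline added after day one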
Starred values were filed as active, the others as inactive; ? = inconclusive; / = no result given. Shown are actives, neighbours in structure and some others; about 4.8% of the full set was active somewhere.

SMILES | Mdm2-MdmX inh | UPR CHOP act | CSC inhib | UPR XBP1 act | Beta apoptosis | SKKanGAS inh | Mdm2 MdmX conf | FLuc counter
COC(=O)c1sc(-c2ccccc2)cc1NC(=O)c1cc(OC)cc(OC)c1 | 47 | 3 | -16 | 0 | -6 | 6 | / | /
O=C1[C@@H](Oc2ccccc2)[C@@H](c2cnc3ccccc3c2)N1c1ccccc1 | 53* | 0 | / | 18 | / | / | 54* | 56*
O=C(CCCN1C(=O)/C(=C/c2ccccc2OC(F)F)SC1=S)Nc1cccnc1 | 85* | 0 | -13 | -2 | -4 | / | 59* | 22
COc1cc2nc(Nc3ccc(C)c(Cl)c3)nc(N)c2cc1OC | 93* | 27 | 106* | 9 | 14 | -13 | 66* | 88*
COc1cc2c(cc1OC)CN(C(C)C(=O)N1CCc3ccccc31)CC2 (stereo not drawn) | 52* | -1 | -1 | 0 | 2 | -7 | 34 | 84*
CCn1c(C)nc2cc(C(N)=O)ccc21 | -39 | 2 | 2 | -5 | -2 | 2 | / | /
CCc1ccc(CN2CCC(n3nccc3NC(=O)c3ccccc3)CC2)o1 | 2 | -1 | 17 | -3 | 2 | 1 | / | /
Cc1ccc2c(c1)C(O)(C1COC(C)(C)CC1=O)C(=O)N2C (stereo not drawn) | 9 | -7 | -2 | 3 | -4 | -2 | / | /
Cc1cccc(C)c1NC(=O)COc1ccc2c(C)c(Cc3ccccc3)c(=O)oc2c1C | 97* | -1 | 1 | 6 | 10 | -8 | 11 | /
O=C(c1cccs1)N(Cc1nc2sc3c(c2c(=O)[nH]1)CCCC3)C1CCCC1 | 87* | 2 | 1 | -1 | 1 | 25 | 82* | 38*
O=C(c1cccc(Cl)c1)N1CCC(=O)N(C(COCc2ccccc2)Cc2ccccc2)CC1 (stereo not drawn) | 27 | 2 | -3 | -2 | 1 | 9 | / | /
O=C(Cc1ccc(Cl)cc1)Nc1ccc2oc(=O)ccc2c1 | 10 | 1 | -4 | -2 | 7 | -2 | / | /
Clc1cccc(Nc2nc(N3CCOCC3)nc(N3CCOCC3)n2)c1 | 37 | -2 | 5 | 3 | -6 | 1 | / | /
Cc1cccc(/C=C2/Sc3ccc(C(=O)NCCN4CCCC4)cc3NC2=O)c1 | 72* | 1 | 6 | 0 | -3 | 2 | 13 | /
Cc1ccc(CNC(=O)/C=C/c2c(Cl)cccc2Cl)cc1 | 55* | 1 | 6 | 2 | -5 | 1 | 8 | /
NC(=O)c1nc(-c2ccco2)nc2c1[nH]c(=O)n2-c1ccc(Cl)c(Cl)c1 | 75* | -1 | 1 | -1 | 30 | -3 | 14 | /
CN(C(=O)c1ccc(S(=O)(=O)c2cccc(Cl)c2)c([N+](=O)[O-])c1)C1CCCCC1 | 73* | 12 | 47 | -1 | -9 | -12 | 60* | 29
Cc1cc(NC(=O)CSc2nnc(-c3ccccc3)c(-c3ccccc3)n2)no1 | 53* | 1 | 48 | 2 | -6 | 15 | 56* | 47*
CC1CC(C)CN(C(=O)COC(=O)c2ccc3ccccc3n2)C1 (stereo not drawn) | -29 | 0 | 4 | 0 | 3 | / | / | /
Cc1cccc(NC(=O)c2cc3c(=O)n4ccccc4nc3s2)c1 | 7 | 4 | -2 | 3 | 5 | -2 | / | /
O=C(CCc1nnc2ccc(NCc3ccccc3Cl)nn12)NC1CCCCC1 | 31 | 0 | -3 | -4 | 4 | -1 | / | /
COc1cc(C(=O)NC(=S)N(CCc2ccccc2)CCc2ccccc2)cc(OC)c1OC | 52* | 9 | 49 | 2 | / | 90* | 53* | 50*
COc1cc(/C=C2\SC(N)=NC2=O)ccc1OCC(=O)Nc1ccc(C)cc1 | 57* | 0 | 9 | 3 | 5 | 11 | -21 | /
O=C(Nc1ccc2ccccc2c1)C(c1ccccc1)C1CCCC1 (stereo not drawn) | 57* | -3 | 42 | 0 | 29 | 2 | 59* | 78*
CN(C)C(=O)c1ccc(NC(=O)CSc2nnc(-c3cccs3)n2N)cc1 | -20 | -1 | -1 | -2 | -8 | / | / | /
SMILES | Mdm2-MdmX inh | UPR CHOP act | CSC inhib | UPR XBP1 act | Beta apoptosis | SKKanGAS inh | Mdm2 MdmX conf | FLuc counter
CCCCCCOC(=O)C(C#N)c1nc2ccccc2nc1N1CCN(CC)CC1 (stereo not drawn) | 60* | 4 | 25 | -1 | 5 | 6 | 32 | 70*
CC1CCC(NCCNC(=O)c2ccco2)CC1 (stereo not drawn) | 0 | 3 | -8 | 0 | 1 | -5 | / | /
COc1ccc2oc(=O)c(-c3csc(Nc4ccc(O)cc4)n3)cc2c1 | 54* | 36 | 3 | 23 | -6 | 104* | 19 | 133*
COc1ccc(-c2ccc3oc(-c4ccc(OC)cc4)c(-c4ccc(OC)cc4)c3c2)cc1 | 4 | -1 | 14 | 0 | 2 | -5 | / | /
CC(C)(C)NC(=O)C(c1ccccc1)N(C(=O)CNC(=O)c1cccs1)c1cccnc1 (stereo not drawn) | 7 | 1 | -9 | 2 | -5 | -4 | / | /
CCn1ccnc1CN1CCCCC1C(=O)Nc1ccc(Oc2cccnc2)cc1 (stereo not drawn) | 49 | 2 | 23 | -3 | -2 | -1 | / | /
Cc1c(C)c2ccc(OCC(=O)Nc3ccccn3)c(C)c2oc1=O | 88* | -11 | 38 | -12 | -6 | 25 | 90* | 52*
O=c1c2ccccc2nnn1CSc1nnc2sc3ccccc3n12 | 53* | -6 | -5 | -7 | 2 | 1 | 54* | 113*
O=C(CCl)Nc1ccc(Oc2cnc3ccccc3n2)cc1 | 67* | 26 | 0 | 1 | -4 | 2 | 49* | 14
Cc1cccc(Nc2c3c(nc4ccccc24)CCC3)c1 | 27 | 0 | 39 | -2 | 34 | 13 | / | /
Cc1cc(Oc2ccc(-c3nnc(-c4ccccc4)o3)cc2[N+](=O)[O-])ccc1Cl | 75* | 2 | -10 | 12 | 1 | -4 | 2 | /
O=C(OCC(=O)N1CCN(c2ccccc2)CC1)C1CCCN1S(=O)(=O)c1ccc(Cl)cc1 (stereo not drawn) | 18 | 2 | / | -4 | / | / | / | /
O=S1(=O)CCOC[C@H](c2ccccc2)N1Cc1cccc(Cl)c1 | 10 | -2 | 7 | 0 | -2 | -2 | / | /
CCOc1ccc(CCNC(=O)c2ccc3ccccc3n2)cc1OCC | 6 | 2 | -9 | -1 | -4 | -10 | / | /
CCN(CC)C(=O)c1sc(NC(=O)Cc2cccs2)c(C#N)c1C | 13 | 0 | -4 | 2 | -3 | -2 | / | /

From PubChem
